Measurements published in ChEMBL document CHEMBL1629505, “Antiarrhythmic, serotonin antagonist and antianxiety activities of novel substituted thiophene derivatives synthesized from 2-amino-4,5,6,7-tetrahydro-N-phenylbenzo[b]thiophene-3-carboxamide” (Eur J Med Chem, 2010).

Experiments:
Rattus norvegicus = assay: Antiarrhythmic activity in aconitine-intoxicated iv dosed Ivanovas rat assessed as inhibition of ventricular dysfunction; assay type: functional, Heart
Procedure, shortened: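 Male Ivanovas rats (300–350 g) were anaesthetised with urethane 1.25 g/kg ip. Compound was given iv at 5 mg/kg 5 min before saphenous vein infusion of aconitine ([…], 0.1 ml/min). Lead II ECG was recorded every 30 s. Read-out was aconitine per 100 g causing ventricular extrasystoles, tachycardia and fibrillation versus untreated controls. Used 24 rats/compound; Student's t-test.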

[1] = Acute toxicity in rat; assay type: organism-based; settings: in vivo
Mus musculus = assay: Antianxiety activity in ip dosed Albino mouse assessed as increase in locomotor activity after 30 mins relative to Diazepam; assay type: functional

N=c1oc(-c2ccccc2)nc2sc3c(c12)CCCC3
LD100 increase (Rattus norvegicus): 68.15% | LD50 [1]: 224 mg/kg | Ratio (Mus musculus): 3

O=C1CC2(CCCC2)CC(=O)N1CCCCN1CCN(c2ncccn2)CC1 [BUSPIRONE]
LD50 [1]: 113 mg/kg

N#Cc1c(NC(=O)CCl)sc2c1CCCC2
LD100 increase (Rattus norvegicus): 73.1% | LD50 [1]: 194 mg/kg | Ratio (Mus musculus): 3

COc1cccc(-n2nnc3sc4c(c3c2=O)CCCC4)c1
LD100 increase (Rattus norvegicus): 75% | LD50 [1]: 124 mg/kg | Ratio (Mus musculus): 4

COc1cccc(NC(=O)c2c(N)sc3c2CCCC3)c1
LD50 [1]: 121 mg/kg | Ratio (Mus musculus): 4

N#Cc1c(N)sc2c1CCCC2
LD50 [1]: 152 mg/kg | Ratio (Mus musculus): 1

COc1cccc(-n2c(=S)[nH]c3sc4c(c3c2=O)CCCC4)c1
LD100 increase (Rattus norvegicus): 76% | LD50 [1]: 210 mg/kg | Ratio (Mus musculus): 3

COc1cccc(NC(=O)c2c(NC(=O)/C=C/c3ccccc3)sc3c2CCCC3)c1
LD100 increase (Rattus norvegicus): 74.6% | LD50 [1]: 276 mg/kg | Ratio (Mus musculus): 5

N=c1c2c3c(sc2nc(S)n1C(=O)c1ccccc1)CCCC3
LD100 increase (Rattus norvegicus): 84.3% | LD50 [1]: 221 mg/kg | Ratio (Mus musculus): 5

N#Cc1c(-n2c(O)csc2=N)sc2c1CCCC2
LD100 increase (Rattus norvegicus): 82.1% | LD50 [1]: 274 mg/kg | Ratio (Mus musculus): 12

N=c1oc(/C=C/c2ccccc2)nc2sc3c(c12)CCCC3
LD100 increase (Rattus norvegicus): 80.1% | LD50 [1]: 244 mg/kg | Ratio (Mus musculus): 6

N#Cc1c(N2C(=O)C=CC2=O)sc2c1CCCC2
LD50 [1]: 234 mg/kg | Ratio (Mus musculus): 3

COc1cccc(-n2c(/C=C/c3ccccc3)nc3sc4c(c3c2=O)CCCC4)c1
LD100 increase (Rattus norvegicus): 82% | LD50 [1]: 243 mg/kg | Ratio (Mus musculus): 7

CCN(CC)CC(=O)Nc1c(C)cccc1C [LIDOCAINE]
LD100 increase (Rattus norvegicus): 65%

CCN(CC)CCNC(=O)c1ccc(N)cc1 [PROCAINAMIDE]
LD100 increase (Rattus norvegicus): 65%

N#Cc1c(NC(=O)/C=C/c2ccccc2)sc2c1CCCC2
LD100 increase (Rattus norvegicus): 77.5% | LD50 [1]: 186 mg/kg | Ratio (Mus musculus): 5

COc1cccc(NC(=O)c2c(NC(=O)c3ccccc3)sc3c2CCCC3)c1
LD100 increase (Rattus norvegicus): 67.9% | LD50 [1]: 236 mg/kg | Ratio (Mus musculus): 2

COc1cccc(-n2c(-c3ccccc3)nc3sc4c(c3c2=O)CCCC4)c1
LD100 increase (Rattus norvegicus): 70.1% | LD50 [1]: 136 mg/kg | Ratio (Mus musculus): 5

N#Cc1c(/N=C/c2ccccc2)sc2c1CCCC2
LD100 increase (Rattus norvegicus): 73.6% | LD50 [1]: 246 mg/kg | Ratio (Mus musculus): 2

N#Cc1c(N2C(=S)N=C(c3ccccc3)OC2c2ccccc2)sc2c1CCCC2 (centres undefined)
LD100 increase (Rattus norvegicus): 84% | LD50 [1]: 297 mg/kg | Ratio (Mus musculus): 16

N#Cc1c(NC(=S)NC(=O)c2ccccc2)sc2c1CCCC2
LD100 increase (Rattus norvegicus): 84% | LD50 [1]: 175 mg/kg | Ratio (Mus musculus): 10
